Target: Wee1-like protein kinase (Homo sapiens) (UniProt P30291)
Test: WEE1 stabilizers, potency, late-stage follow-up, cell-based, HeLa, WEE1K328M-luciferase, luminescence, assay provider (AID 463080)
Conditions: HeLa WEE1K328M-luciferase stabilization;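 active = stabilizers of WEE1 reporter signal whose EC50 is at most 1000 nM; inactive = EC50 above 1000 nM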
Method in brief: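 Assay system: transfected HeLa with WEE1 K328M–luciferase reporter / Incubation: 20 h compound treatment at 37 °C / Signal: lytic luciferase luminescence / Replication: quadruplicate wells per compound concentration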

Sequence of Wee1-like protein kinase (Homo sapiens) (P30291 whole entry K328M): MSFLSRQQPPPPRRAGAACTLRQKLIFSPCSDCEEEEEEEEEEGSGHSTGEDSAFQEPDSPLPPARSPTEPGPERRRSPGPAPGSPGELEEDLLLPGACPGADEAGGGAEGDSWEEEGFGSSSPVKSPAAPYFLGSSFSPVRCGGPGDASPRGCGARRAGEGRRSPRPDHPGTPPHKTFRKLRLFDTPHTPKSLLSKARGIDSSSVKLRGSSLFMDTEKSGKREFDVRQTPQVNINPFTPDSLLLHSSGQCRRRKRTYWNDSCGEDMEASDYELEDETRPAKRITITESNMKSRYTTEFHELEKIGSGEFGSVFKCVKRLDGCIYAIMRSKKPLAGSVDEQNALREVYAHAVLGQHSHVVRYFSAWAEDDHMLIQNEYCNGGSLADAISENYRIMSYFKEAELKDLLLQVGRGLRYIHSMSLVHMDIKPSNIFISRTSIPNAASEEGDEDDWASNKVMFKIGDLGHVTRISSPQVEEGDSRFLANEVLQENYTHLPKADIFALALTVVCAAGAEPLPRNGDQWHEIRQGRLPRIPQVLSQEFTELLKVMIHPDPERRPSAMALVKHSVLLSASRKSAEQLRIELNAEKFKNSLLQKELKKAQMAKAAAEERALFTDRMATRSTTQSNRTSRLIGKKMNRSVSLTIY

EC50, active:
c1ccc2[nH]c(CNc3nc(N4CCOCC4)nc4c3ncn4-c3ccsc3)nc2c1 624 nM
CC(C)n1cnc2c(NCc3nc4c([N+](=O)[O-])cccc4[nH]3)nc(N3CCOCC3)nc21 201 nM
O=[N+]([O-])c1cccc2[nH]c(CNc3nc(N4CCOCC4)nc4c3ncn4-c3ccsc3)nc12 40 nM
CCOC(=O)c1cccc2[nH]c(CNc3nc(N4CCOCC4)nc4c3ncn4-c3ccsc3)nc12 207 nM
Clc1ccc2nc(CNc3nc(N4CCOCC4)nc4c3ncn4-c3ccsc3)[nH]c2c1 164 nM

From PubChem BioAssay AID463080 (The Scripps Research Institute Molecular Screening Center, 2010)
